pIC50: −log10 of the molar value.

What all share (assay type): functional, cell-based
For experiment [1], the target named is T1, Sphingosine 1-phosphate receptor 1 (Homo sapiens, UniProt P21453). The experiment is described as follows: Antagonist activity at human S1P1 receptor expressed in CHO cell membrane by cAMP assay. The procedure, abridged:
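CHO cells stably expressing human S1P1, kept in selection medium with 125 nM methotrexate, seeded at 4 × 10⁵ cells/well and grown overnight. Serum was removed, cells preincubated 5 min with 1 mM IBMX, then stimulated 15 min with 30 µM forskolin ± 100 nM S1P plus test compound at various concentrations, with IBMX kept present. Cells were lysed in 1% Triton X-100; cAMP read by competitive kit assay (n = 3).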

Experiment [2] concerns the target Sphingosine 1-phosphate receptor 3 (Homo sapiens, UniProt Q99500). The experiment is described as follows: Antagonist activity at human S1P3 receptor expressed in CHO cell membrane by FLIPR assay. The method, boiled down:
(§1)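 Stably transfected CHO cells in HAM medium with 10% dialyzed FBS, seeded at 5 × 10⁴ cells/mL and grown 2 days. Buffer: HBSS without phenol red, 20 mM Hepes, 2.5 mM probenecid, pH 7.4. Loaded 45–60 min with 4 µM Fluo3-AM plus 0.04% pluronic acid, then washed. Serially diluted compound added for 10 min before S1P injection; calcium fluorescence read on FLIPR.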

For experiment [3], the target named is Sphingosine 1-phosphate receptor 4 (Homo sapiens, UniProt O95977). The experiment is described as follows: Antagonist activity at human S1P4 receptor expressed in CHO cell membrane by FLIPR assay. The procedure, abridged: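 S1P4-expressing cells in HAM medium with 10% dialyzed FBS, seeded at 1 × 10⁵ cells/mL and grown 2 days. Buffer: HBSS without phenol red, 20 mM Hepes, 2.5 mM probenecid, pH 7.4. Fluo3-AM (4 µM, with 0.04% pluronic acid) loading for 45–60 min, then washed. Serially diluted compound given 10 min before S1P injection; calcium signal measured on FLIPR.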
Sequence of Sphingosine 1-phosphate receptor 4 (O95977 whole entry, looked up): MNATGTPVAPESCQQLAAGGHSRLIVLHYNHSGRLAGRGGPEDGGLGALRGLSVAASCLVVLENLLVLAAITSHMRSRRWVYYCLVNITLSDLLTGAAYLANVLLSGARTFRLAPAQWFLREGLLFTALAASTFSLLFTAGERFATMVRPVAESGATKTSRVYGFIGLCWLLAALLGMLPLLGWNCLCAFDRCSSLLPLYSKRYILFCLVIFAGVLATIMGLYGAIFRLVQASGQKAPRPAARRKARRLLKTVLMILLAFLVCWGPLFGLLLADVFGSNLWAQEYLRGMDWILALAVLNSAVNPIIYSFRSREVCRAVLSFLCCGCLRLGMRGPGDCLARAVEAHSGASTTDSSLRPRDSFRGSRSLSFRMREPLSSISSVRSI

Experiment [4] deals with T1, Sphingosine 1-phosphate receptor 1. As to the kind of experiment: Antagonist activity at human S1P1 receptor expressed in CHO cell membrane by FLIPR assay. The procedure, abridged:
as §1

Experiment [5] addresses Sphingosine 1-phosphate receptor 2 (Homo sapiens, UniProt O95136). The experiment is described as follows: Antagonist activity at human S1P2 receptor expressed in CHO cell membrane by FLIPR assay. The method, boiled down: as §1

T1 sequence (P21453 whole entry): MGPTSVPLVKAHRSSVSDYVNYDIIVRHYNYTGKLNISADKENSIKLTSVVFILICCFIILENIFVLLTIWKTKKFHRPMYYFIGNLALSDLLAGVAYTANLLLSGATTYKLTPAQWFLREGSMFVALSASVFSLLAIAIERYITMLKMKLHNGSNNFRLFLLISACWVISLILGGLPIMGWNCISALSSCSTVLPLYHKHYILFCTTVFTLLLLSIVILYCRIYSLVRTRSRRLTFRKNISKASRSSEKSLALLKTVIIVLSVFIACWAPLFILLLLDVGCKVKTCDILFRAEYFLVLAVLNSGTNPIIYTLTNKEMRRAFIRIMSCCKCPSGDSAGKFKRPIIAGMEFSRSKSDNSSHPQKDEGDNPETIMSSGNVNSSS
Sequence of Sphingosine 1-phosphate receptor 2 (O95136 whole entry): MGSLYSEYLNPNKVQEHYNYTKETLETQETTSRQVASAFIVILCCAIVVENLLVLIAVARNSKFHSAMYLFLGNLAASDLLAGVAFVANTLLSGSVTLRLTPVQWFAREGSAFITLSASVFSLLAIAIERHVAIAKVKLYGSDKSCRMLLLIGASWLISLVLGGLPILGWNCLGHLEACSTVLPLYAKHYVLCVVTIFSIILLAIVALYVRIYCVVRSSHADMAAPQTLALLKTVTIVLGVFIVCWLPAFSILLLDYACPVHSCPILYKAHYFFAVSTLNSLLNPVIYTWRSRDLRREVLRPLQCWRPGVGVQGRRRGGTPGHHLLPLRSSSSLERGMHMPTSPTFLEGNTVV
Sequence of Sphingosine 1-phosphate receptor 3 (Q99500 whole entry): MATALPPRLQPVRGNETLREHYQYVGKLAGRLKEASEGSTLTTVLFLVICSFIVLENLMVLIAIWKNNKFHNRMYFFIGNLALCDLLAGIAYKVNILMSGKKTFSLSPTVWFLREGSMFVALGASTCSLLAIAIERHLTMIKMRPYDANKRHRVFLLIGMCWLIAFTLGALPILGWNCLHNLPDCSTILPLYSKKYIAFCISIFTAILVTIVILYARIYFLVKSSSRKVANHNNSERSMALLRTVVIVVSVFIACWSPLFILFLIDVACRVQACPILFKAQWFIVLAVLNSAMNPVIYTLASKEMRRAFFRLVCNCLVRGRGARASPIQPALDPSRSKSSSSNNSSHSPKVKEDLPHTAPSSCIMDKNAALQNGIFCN

For orientation: pIC50 means −log10 of the IC50, conventionally taken in molar units. Higher therefore signals a small IC50. `CCCCCCCCCCC#CC(O)c1ccccc1-c1ccc(Oc2ccc(OCC)cc2)c(S(=O)(=O)O)c1` (configuration not stated) showed a pIC50 in experiment [1] of 6.40. In the case of `CCCCOc1ccc(Sc2ccc(-c3ccccc3C(O)C#CCOCCCO)cc2S(=O)(=O)O)cc1` (configuration not stated), the pIC50 in experiment [1] is < 4.70. For the compound `CCCCCCCCCCC#CC(O)c1ccccc1-c1ccc(Sc2ccc(OCCCC)cc2)c(S(=O)(=O)O)c1` (configuration not stated), the pIC50 in experiment [2] is 4.89; in experiment [3], 4.40; in experiment [1], 6.72; in experiment [4], 6.00; in experiment [5], 4.62. As for `CCCCCCCCCCC#CC(C)(O)c1ccccc1-c1ccc(Sc2ccc(OCCCC)cc2)c(S(=O)(=O)O)c1` (configuration not stated), the negative logarithm of the IC50 (pIC50) in experiment [1] was 6.00. On the same count and under the same terms, to `CCCCCCCCCCC#CC(O)c1ccccc1-c1ccc(Sc2ccc(OCCC)cc2)c(S(=O)(=O)O)c1` (configuration not stated) belongs 6.72. The same measure, in the same setting: to `CCCCOc1ccc(Sc2ccc(-c3ccccc3C(O)C#CCOCCCCCCCCCCCO)cc2S(=O)(=O)O)cc1` (configuration not stated) belongs 6.89; to `CCCCCCCCCCC#CC(O)c1ccccc1-c1ccc(Sc2ccc(OCCCCCCCC)cc2)c(S(=O)(=O)O)c1` (configuration not stated), < 5.62; to `CCCCCCCCCCCCCCCCCC1=NN(c2ccc(Oc3ccc(OCC)cc3)c(S(=O)(=O)O)c2)C(=O)C1`, 4.77. In experiment [1], `CCCCCCCCCCC#CC(O)c1sccc1-c1ccc(Oc2ccc(OCC)cc2)c(S(=O)(=O)O)c1` (configuration not stated) had a negative-log IC50 (pIC50) of 5.89. This pIC50 lies 1.12 log units higher than the previous one. On the same count and under the same terms, the value for `CCCCCCCCCCC#CC(O)c1cccc(-c2ccc(Oc3ccc(OCC)cc3)c(S(=O)(=O)O)c2)c1` (configuration not stated) was 5.34; that for `CCCCCCCCCCC#CC(O)c1ccccc1-c1ccc(Oc2ccccc2OCC)c(S(=O)(=O)O)c1` (configuration not stated) was 5.05; that for `CCCCOc1ccc(Sc2ccc(-c3ccccc3C(O)C#CCOCCCCCCCCCO)cc2S(=O)(=O)O)cc1` (configuration not stated) was 7.01. In the case of `CCCCCCCCCCC#CC(O)c1ccccc1-c1ccc(Sc2ccc(OC)cc2)c(S(=O)(=O)O)c1` (configuration not stated), the pIC50 in experiment [1] was 6.15.

Turning to `CCCCOc1ccc(Sc2ccc(-c3ccccc3C(O)C#CCOCCCCCO)cc2S(=O)(=O)O)cc1` (configuration not stated), the pIC50 in experiment [1] is 6.47. On the same count and under the same terms, to `CCCCCCCCCCC#CC(O)c1ccccc1-c1ccc(Oc2cccc(OCC)c2)c(S(=O)(=O)O)c1` (configuration not stated) belongs < 4.77; to `CCCCCCCCCCC#CC(O)c1ccc(-c2ccc(Oc3ccc(OCC)cc3)c(S(=O)(=O)O)c2)s1` (configuration not stated), 5.26. As to `CCCCOc1ccc(Sc2ccc(-c3ccccc3C(O)C#CCOCCCCCCCO)cc2S(=O)(=O)O)cc1` (configuration not stated), the pIC50 is 5.30 in experiment [2]; 5.22 in experiment [3]; 7.51 in experiment [1]; 6.30 in experiment [4]; 4.96 in experiment [5]. `CCCCCCCCCCC#CC(O)c1ccccc1-c1ccc(Sc2ccc(OCC)cc2)c(S(=O)(=O)O)c1` (configuration not stated) gave a pIC50 in experiment [1] of 6.40. The same measure, in the same setting: the value for `CCCCCCCCCCC#CC(O)c1ccccc1-c1ccc(Sc2ccc(OCCCCCC)cc2)c(S(=O)(=O)O)c1` (configuration not stated) was 6.28.
